In one assay the test system is Jurkat. Kind of assay: Inhibitory activity evaluated against human jurkat cell line in cellular assay. The format is functional, cell-based. The gist of the method:
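Human Jurkat cells, in an assay where caspase-8 is relevant but other caspases also contribute. Run for 24 h at 37 °C. Read-out is IC50 (µM).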

For the next assay, the species on record is Rattus norvegicus. Kind of assay: Inhibitory activity evaluated against rat Con A embryonic cortical neurons in cellular assay. Format: functional.
A further assay relates to SKW 6.4. Kind of assay: Inhibitory activity was evaluated against human SKW 6.4 cell line in cellular assay. The format is functional, cell-based. The gist of the method: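 Cellular assay (Con A; SKW 6.4 cells) run for 24 h at 37 °C. Read-out is IC50 (µM).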
The next assay deals with THP-1. Kind of assay: Inhibitory activity evaluated against human THP-1 cell line in cellular assay. Format: functional, cell-based. In outline:
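Human cells (monocytes; THP-1 line) in a caspase-1-dependent cellular assay run for 24 h at 37 °C. Read-out is IC50 (µM).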

pIC50: −log10 of the molar value.

A word on the pIC50: it is the IC50 on a negative log10 scale, so that one unit is a factor of ten. With `CC(C)[C@H](NC(=O)C(=O)Nc1cnccn1)C(=O)N[C@@H](CC(=O)O)C(=O)COc1c(F)c(F)cc(F)c1F`, the negative-log IC50 (pIC50) in the assay on Jurkat is 6.77; in the assay listed under Rattus norvegicus, 5.23; in the assay on SKW 6.4 it was 4.72; with THP-1 it was 5.84.

Take `CC(C)[C@H](NC(=O)C(=O)Nc1cccc2ccccc12)C(=O)N[C@@H](CC(=O)O)C(=O)COc1ccc(-c2ccccc2)cc1`: the values for the pIC50 in the assay listed under Rattus norvegicus and in the assay on THP-1 were < 4.30 and 5.95, respectively.

With `O=C(O)C[C@H](NC(=O)C1CCC(NC(=O)C(=O)Nc2cccc3ccccc23)C1)C(=O)COc1c(F)c(F)cc(F)c1F` (stereo partly drawn), the figures for the negative logarithm of the IC50 (pIC50) in the assay filed under Rattus norvegicus and with THP-1 were 5.60 and 6.03, respectively.

Regarding `CC(C)[C@H](NC(=O)C(=O)Nc1ccccc1I)C(=O)N[C@@H](CC(=O)O)C(=O)COc1c(F)c(F)cc(F)c1F`, the pIC50 in the assay on Jurkat is 7.09; in the assay listed under Rattus norvegicus, 6.00; in the assay with SKW 6.4, 5.81; in the assay with THP-1, 5.82.

As for `O=C(O)C[C@H](NC(=O)C1Cc2ccccc2N1C(=O)C(=O)Nc1cccc2ccccc12)C(=O)COc1c(F)c(F)cc(F)c1F` (stereo partly drawn), the pIC50 in the assay listed under Rattus norvegicus was 4.30; in the assay with THP-1 it was 4.65.

`O=C(O)C[C@H](NC(=O)C1CCCCN1C(=O)C(=O)Nc1cccc2ccccc12)C(=O)COc1c(F)c(F)cc(F)c1F` (stereo partly drawn) had a negative logarithm of the IC50 (pIC50) in the assay listed under Rattus norvegicus of 4.80.

On to `CC(C)[C@H](NC(=O)C(=O)Nc1c(F)cccc1F)C(=O)N[C@@H](CC(=O)O)C(=O)COc1c(F)c(F)cc(F)c1F`, for which the pIC50 in the assay with Jurkat was 6.87; in the assay filed under Rattus norvegicus it was 6.00; with SKW 6.4 it was 5.79; in the assay with THP-1, 6.42.

On to `CCCCCCCc1ccc(NC(=O)C(=O)N[C@H](C(=O)N[C@@H](CC(=O)O)C(=O)COc2c(F)c(F)cc(F)c2F)C(C)C)cc1`, for which the pIC50 in the assay on Jurkat was 6.57; in the assay filed under Rattus norvegicus, < 4.30; in the assay on SKW 6.4, 4.89; with THP-1, 5.18.

On to `CC(C)[C@H](NC(=O)C(=O)Nc1cc(C(C)(C)C)ccc1C(C)(C)C)C(=O)N[C@@H](CC(=O)O)C(=O)COc1c(F)c(F)cc(F)c1F`, for which the pIC50 with Jurkat is 7.77; in the assay filed under Rattus norvegicus, 5.70; in the assay with SKW 6.4, 5.73; in the assay with THP-1 it was 5.58.

As to `CC(C)[C@H](NC(=O)C(=O)NCCc1ccccc1)C(=O)N[C@@H](CC(=O)O)C(=O)COc1c(F)c(F)cc(F)c1F`, the pIC50 was 5.33 in the assay with Jurkat, 5.46 in the assay filed under Rattus norvegicus, 6.21 in the assay with SKW 6.4 and 7.10 with THP-1.

As to `CC(C)[C@H](NC(=O)C(=O)Nc1cc(F)c(F)c(F)c1F)C(=O)N[C@@H](CC(=O)O)C(=O)COc1c(F)c(F)cc(F)c1F`, the pIC50 is 7.40 with Jurkat, 5.46 in the assay listed under Rattus norvegicus, 5.92 in the assay on SKW 6.4 and 6.24 with THP-1.

As for `CC(C)[C@H](NC(=O)C(=O)Nc1cccc(Oc2ccccc2)c1)C(=O)N[C@@H](CC(=O)O)C(=O)COc1c(F)c(F)cc(F)c1F`, the pIC50 is 5.94 in the assay on Jurkat, 5.96 in the assay filed under Rattus norvegicus, 5.70 in the assay on SKW 6.4 and 5.73 in the assay on THP-1.

Take `CC(C)[C@H](NC(=O)C(=O)Nc1ccccc1Oc1ccccc1)C(=O)N[C@@H](CC(=O)O)C(=O)COc1c(F)c(F)cc(F)c1F`: the pIC50 in the assay with Jurkat was 6.18; in the assay filed under Rattus norvegicus, 5.60; in the assay on SKW 6.4, 5.75; in the assay on THP-1 it was 5.75.

For the compound `CC(C)[C@H](NC(=O)C(=O)Nc1ccccc1Br)C(=O)N[C@@H](CC(=O)O)C(=O)COc1c(F)c(F)cc(F)c1F`, the pIC50 in the assay on Jurkat was 6.45; in the assay filed under Rattus norvegicus, 6.40; with THP-1 it was 6.27.

With `CC(C)[C@H](NC(=O)C(=O)Nc1ccccc1Cc1ccccc1)C(=O)N[C@@H](CC(=O)O)C(=O)COc1c(F)c(F)cc(F)c1F`, the pIC50 is 8.05 in the assay with Jurkat, 5.70 in the assay filed under Rattus norvegicus, 5.81 with SKW 6.4 and 6.74 in the assay with THP-1.

`CC(C)[C@H](NC(=O)C(=O)Nc1cccc2ccccc12)C(=O)N[C@@H](CC(=O)O)C(=O)COc1ccc2ccccc2c1`: the negative-log IC50 (pIC50) in the assay listed under Rattus norvegicus is 5.14; in the assay with THP-1, 5.71.

`CNC(=O)C(=O)N[C@H](C(=O)N[C@@H](CC(=O)O)C(=O)COc1c(F)c(F)cc(F)c1F)C(C)C`: the pIC50 is 6.96 in the assay with Jurkat, 5.15 in the assay listed under Rattus norvegicus, 5.98 in the assay with SKW 6.4 and 5.91 in the assay with THP-1.

As to `O=C(O)C[C@H](NC(=O)[C@H](CCc1ccccc1)NC(=O)C(=O)Nc1cccc2ccccc12)C(=O)COc1c(F)c(F)cc(F)c1F`, the results for the negative logarithm of the IC50 (pIC50) in the assay listed under Rattus norvegicus and in the assay on THP-1 were 5.52 and 5.12, respectively.

Regarding `O=C(O)C[C@H](NC(=O)[C@H](Cc1ccccc1)NC(=O)C(=O)Nc1cccc2ccccc12)C(=O)COc1c(F)c(F)cc(F)c1F`, the pIC50 in the assay filed under Rattus norvegicus is 5.57; with THP-1, 5.90.

With `O=C(O)C[C@H](NC(=O)C(NC(=O)C(=O)Nc1cccc2ccccc12)c1ccccc1)C(=O)COc1c(F)c(F)cc(F)c1F` (stereo partly drawn), the results for the pIC50 in the assay filed under Rattus norvegicus and with THP-1 were 6.30 and 5.56, respectively.

For `CC(C)C[C@H](NC(=O)C(=O)Nc1cccc2ccccc12)C(=O)N[C@@H](CC(=O)O)C(=O)COc1c(F)c(F)cc(F)c1F`, the pIC50 was 5.60 with Jurkat and 5.59 in the assay filed under Rattus norvegicus.

With `CC(C)[C@H](NC(=O)C(=O)Nc1cccc2ccccc12)C(=O)N[C@@H](CC(=O)O)C(=O)COc1c(F)cc(F)cc1F`, the values for the pIC50 in the assay on Jurkat and in the assay filed under Rattus norvegicus were 8.28 and 6.52, respectively.

Turning to `O=C(O)C[C@H](NC(=O)C(NC(=O)C(=O)Nc1cccc2ccccc12)C1CCCCC1)C(=O)COc1c(F)c(F)cc(F)c1F` (stereo partly drawn), the figures for the pIC50 in the assay listed under Rattus norvegicus and with THP-1 were 5.82 and 5.84, respectively.

Consider `CC(C)[C@H](NC(=O)C(=O)Nc1cccc2ccccc12)C(=O)N[C@@H](CC(=O)O)C(=O)COc1c(F)c(F)cc(F)c1F`, for which the negative logarithm of the IC50 (pIC50) in the assay on Jurkat is 8.21; in the assay listed under Rattus norvegicus, 6.26.

With `CC(C)(C)C(NC(=O)C(=O)Nc1cccc2ccccc12)C(=O)N[C@@H](CC(=O)O)C(=O)COc1c(F)c(F)cc(F)c1F` (stereo partly drawn), the values for the pIC50 in the assay filed under Rattus norvegicus and in the assay on THP-1 were 5.54 and 6.57, respectively.

With `CC(C)[C@H](NC(=O)C(=O)N(C)c1cccc2ccccc12)C(=O)N[C@@H](CC(=O)O)C(=O)COc1c(F)c(F)cc(F)c1F`, the pIC50 in the assay on Jurkat was < 4.00; in the assay listed under Rattus norvegicus it was < 4.30; with SKW 6.4 it was < 4.00.

Take `CC(C)[C@H](NC(=O)C(=O)Nc1cccc2ccccc12)C(=O)N[C@@H](CC(=O)O)C(=O)COP(C)(=O)c1ccccc1` (stereo partly drawn): the values for the pIC50 in the assay filed under Rattus norvegicus and with THP-1 were 5.70 and 7.05, respectively.

`CC(C)C[C@H](NC(=O)C(=O)Nc1cccc2ccccc12)C(=O)N[C@@H](CC(=O)O)C(=O)COc1c(F)cc(F)cc1F`: the pIC50 with Jurkat was 6.27; in the assay filed under Rattus norvegicus, 5.34.

As to `CC(C)[C@H](NC(=O)C(=O)Nc1ccccc1C(F)(F)F)C(=O)N[C@@H](CC(=O)O)C(=O)COc1c(F)c(F)cc(F)c1F`, the pIC50 in the assay on Jurkat is 8.77; in the assay filed under Rattus norvegicus it was 6.19; in the assay on SKW 6.4 it was 6.64; in the assay with THP-1, 6.09.

As to `CC(C)[C@H](NC(=O)C(=O)Nc1cccc2ccccc12)C(=O)N[C@@H](CC(=O)O)C(=O)COc1cccc2ccccc12`, the values for the pIC50 in the assay listed under Rattus norvegicus and in the assay with THP-1 were 5.57 and 5.51, respectively.

Take `COc1ccccc1NC(=O)C(=O)N[C@H](C(=O)N[C@@H](CC(=O)O)C(=O)COc1c(F)c(F)cc(F)c1F)C(C)C`: the pIC50 with Jurkat is 6.51; in the assay filed under Rattus norvegicus, 5.60; in the assay on SKW 6.4, 5.92; in the assay with THP-1, 6.40.

With `CC(C)[C@H](NC(=O)C(=O)Nc1cccc2ccccc12)C(=O)N[C@@H](CC(=O)O)C(=O)COS(=O)c1ccccc1` (stereo partly drawn), the pIC50 was < 4.30 in the assay filed under Rattus norvegicus and 5.08 with THP-1.

In the case of `CC(C)[C@H](NC(=O)C(=O)Nc1cccc2ccccc12)C(=O)N[C@@H](CC(=O)O)C(=O)COc1c(F)cccc1F`, the pIC50 is 6.35 in the assay filed under Rattus norvegicus and 6.32 in the assay with THP-1.

`COC(=O)c1cc(OCC(=O)[C@H](CC(=O)O)NC(=O)[C@@H](NC(=O)C(=O)Nc2cccc3ccccc23)C(C)C)no1`: the negative logarithm of the IC50 (pIC50) in the assay listed under Rattus norvegicus is 5.05; in the assay on THP-1, 6.55.

For `CC(C)[C@H](NC(=O)C(=O)Nc1cccc2ccccc12)C(=O)N[C@@H](CC(=O)O)C(=O)COP(=O)(c1ccccc1)c1ccccc1`, the negative logarithm of the IC50 (pIC50) in the assay filed under Rattus norvegicus and with THP-1 was 6.19 in each case.

For `CCCCC(NC(=O)C(=O)Nc1cccc2ccccc12)C(=O)N[C@@H](CC(=O)O)C(=O)COc1c(F)c(F)cc(F)c1F` (stereo partly drawn), in the assay listed under Rattus norvegicus, the pIC50 is 6.00.

On to `CC(C)[C@H](NC(=O)C(=O)Nc1cccc2ccccc12)C(=O)N[C@@H](CC(=O)O)C(=O)COc1ccnc(C(F)(F)F)n1`, for which the figures for the pIC50 in the assay filed under Rattus norvegicus and with THP-1 were 5.70 and 6.60, respectively.

With `CC(C)C[C@H](NC(=O)C(=O)Nc1cccc2ccccc12)C(=O)N[C@@H](CC(=O)O)C(=O)COC(=O)c1c(Cl)cccc1Cl`, the pIC50 in the assay with Jurkat was 5.89; in the assay listed under Rattus norvegicus, 6.30.

`CC(C)[C@H](NC(=O)C(=O)Nc1cccc2ccccc12)C(=O)N[C@@H](CC(=O)O)C(=O)COC(=O)c1c(Cl)cccc1Cl`: the pIC50 is 8.37 in the assay with Jurkat and 6.46 in the assay listed under Rattus norvegicus.

On to `CC(C)[C@H](NC(=O)C(=O)Nc1ccccc1-c1ccccc1)C(=O)N[C@@H](CC(=O)O)C(=O)COc1c(F)c(F)cc(F)c1F`, for which the pIC50 was 6.70 with Jurkat, 5.60 in the assay filed under Rattus norvegicus, 6.32 with SKW 6.4 and 6.80 in the assay with THP-1.

On to `CC(C)[C@H](NC(=O)C(=O)Nc1ccc2ccccc2c1)C(=O)N[C@@H](CC(=O)O)C(=O)COc1c(F)c(F)cc(F)c1F`, for which the pIC50 with Jurkat is 9.15; in the assay listed under Rattus norvegicus it was 5.48; with SKW 6.4, 6.42; in the assay on THP-1 it was 6.15.

For the compound `CC(C)[C@H](NC(=O)C(=O)NC(c1ccccc1)c1ccccc1)C(=O)N[C@@H](CC(=O)O)C(=O)COc1c(F)c(F)cc(F)c1F`, the pIC50 is < 3.70 in the assay with Jurkat, 5.14 in the assay listed under Rattus norvegicus and 6.77 in the assay with THP-1.

As to `CC(C)[C@H](NC(=O)C(=O)NOCc1ccccc1)C(=O)N[C@@H](CC(=O)O)C(=O)COc1c(F)c(F)cc(F)c1F`, the pIC50 is 4.51 with Jurkat, 4.82 in the assay filed under Rattus norvegicus and < 4.49 with THP-1.

The record behind these values is ChEMBL document CHEMBL1146752, “Oxamyl dipeptide caspase inhibitors developed for the treatment of stroke” (Bioorg Med Chem Lett, 2004).
